{"source": "ChEMBL document CHEMBL1131139", "about": "“Synthesis and antibacterial activity of ketolides (6-O-methyl-3-oxoerythromycin derivatives): a new class of antibacterials highly potent against macrolide-resistant and -susceptible respiratory pathogens” (1998)", "key": {"Mus musculus [1]": {"system": "Mus musculus", "test": "In Vivo evaluation for its effective dose against Streptococcus pneumoniae (032UC1)", "type": "functional", "procedure,_shortened": "(§1)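 Male Charles River CD1 mice, 20-22 g, 10 per dose group, infected intraperitoneally with 0.5 mL diluted overnight broth culture (physiological buffer or 5% hog mucine) at 10-100 times the minimal lethal dose. Compound suspended in carboxymethylcellulose, 0.5 mL given orally immediately and 4 h postinfection. Survival followed 8-10 days; ED50 (unitary dose protecting 50% from death) by Litchfield-Wilcoxon probit method.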"}, "[2]": {"system": "Staphylococcus epidermidis", "test": "In vitro inhibitory activity against Staphylococcus epidermidis (EryRi 012GO11i)", "type": "functional", "procedure,_shortened": "(§2)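 Two-fold agar dilution on Mueller-Hinton agar (pH 7.4). Inoculum from overnight plate cultures suspended in Mueller-Hinton broth, adjusted to 10^9 CFU/mL, diluted 1:200 and spotted by multipoint inoculator at about 10^4 CFU/spot. Plates incubated 37 °C for 20 h. MIC taken as lowest concentration with no visible growth.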"}, "Mus musculus [3]": {"system": "Mus musculus", "test": "In Vivo evaluation for its effective dose against Staphylococcus aureus (011GO25 EryRi.", "type": "functional", "procedure,_shortened": "as §1"}, "Mus musculus [4]": {"system": "Mus musculus", "test": "In Vivo evaluation for its effective dose against Haemophilus influenzae (351TO19 AmpR beta (-))", "type": "functional", "procedure,_shortened": "as §1"}, "Staphylococcus aureus [5]": {"system": "Staphylococcus aureus", "test": "In vitro inhibitory activity against Staphylococcus aureus (EryRc 011CB20)", "type": "functional", "procedure,_shortened": "as §2"}, "Mus musculus [6]": {"system": "Mus musculus", "test": "In Vivo evaluation for its effective dose against Haemophilus influenzae (351GR1)", "type": "functional", "procedure,_shortened": "as §1"}, "Mus musculus [7]": {"system": "Mus musculus", "test": "In Vivo evaluation for its effective dose against Staphylococcus aureus (011UC4).", "type": "functional", "procedure,_shortened": "as §1"}, "Streptococcus pneumoniae [8]": {"system": "Streptococcus pneumoniae", "test": "In vitro inhibitory activity against Streptococcus pneumoniae (EryRi 030SJ5i)", "type": "functional", "procedure,_shortened": "as §2"}, "Streptococcus pneumoniae [9]": {"system": "Streptococcus pneumoniae", "test": "In vitro inhibitory activity against Streptococcus pneumoniae (032UC1)", "type": "functional", "procedure,_shortened": "as §2"}, "Mus musculus [10]": {"system": "Mus musculus", "test": "In Vivo evaluation for its effective dose against Streptococcus pneumoniae (030MV2 EryRc)", "type": "functional", "procedure,_shortened": "as §1"}, "Mus musculus [11]": {"system": "Mus musculus", "test": "In Vivo evaluation for its effective dose against Streptococcus pneumoniae (030Cr29 EryRc)", "type": "functional", "procedure,_shortened": "as §1"}, "Staphylococcus aureus [12]": {"system": "Staphylococcus aureus", "test": "In vitro inhibitory activity against Staphylococcus aureus (EryRi 011GO25i)", "type": "functional", "procedure,_shortened": "as §2"}, "Haemophilus influenzae [13]": {"system": "Haemophilus influenzae", "test": "In vitro inhibitory activity against Haemophilus influenzae (351HT3)", "type": "functional", "procedure,_shortened": "as §2"}, "Escherichia coli": {"system": "Escherichia coli", "test": "In vitro inhibitory activity against Escherichia coli (250 UC5)", "type": "functional", "procedure,_shortened": "as §2"}, "Mus musculus [14]": {"system": "Mus musculus", "test": "In Vivo evaluation for its effective dose against Haemophilus influenzae (351RD7 AmpR beta (+))", "type": "functional", "procedure,_shortened": "as §1"}, "Streptococcus pneumoniae [15]": {"system": "Streptococcus pneumoniae", "test": "In vitro inhibitory activity against Streptococcus pneumoniae (EryRc 030SJ1)", "type": "functional", "procedure,_shortened": "as §2"}, "Staphylococcus aureus [16]": {"system": "Staphylococcus aureus", "test": "In vitro inhibitory activity against Staphylococcus aureus (011UC4)", "type": "functional", "procedure,_shortened": "as §2"}, "Mus musculus [17]": {"system": "Mus musculus", "test": "In Vivo evaluation for its effective dose against Streptococcus pneumoniae (030SJ6 EryRc)", "type": "functional", "procedure,_shortened": "as §1"}, "Mus musculus [18]": {"system": "Mus musculus", "test": "In Vivo evaluation for its effective dose against Streptococcus pneumoniae (030RO1 EryRi)", "type": "functional", "procedure,_shortened": "as §1"}, "Mus musculus [19]": {"system": "Mus musculus", "test": "In Vivo evaluation for its effective dose against Streptococcus pneumoniae (030SJ1 EryRc)", "type": "functional", "procedure,_shortened": "as §1"}, "Streptococcus pyogenes": {"system": "Streptococcus pyogenes", "test": "In vitro inhibitory activity against Streptococcus pyogenes (02A1UC1)"}, "Haemophilus influenzae [20]": {"system": "Haemophilus influenzae", "test": "In vitro inhibitory activity against Haemophilus influenzae (351CB12)", "type": "functional", "procedure,_shortened": "as §2"}, "Mus musculus [21]": {"system": "Mus musculus", "test": "In Vivo evaluation for its effective dose against Streptococcus pyogenes (02A1UC1)", "type": "functional", "procedure,_shortened": "as §1"}, "Enterococcus [22]": {"system": "Enterococcus", "test": "In vitro inhibitory activity against enterococci EryRc (13)", "type": "functional"}, "Staphylococcus sp. [23]": {"system": "Staphylococcus sp.", "test": "In vitro inhibitory activity against Staphylococci Staphylococci EryRc (23)", "type": "functional"}, "Haemophilus [24]": {"system": "Haemophilus", "test": "In vitro inhibitory activity against Haemophilus AmpR (37)", "type": "functional"}, "Haemophilus [25]": {"system": "Haemophilus", "test": "In vitro inhibitory activity against Haemophilus AmpS (43)", "type": "functional"}, "Streptococcus sp. [26]": {"system": "Streptococcus sp.", "test": "In vitro inhibitory activity against Streptococci EryR (27)", "type": "functional"}, "[27]": {"test": "In vitro inhibitory activity against Pneumococci EryRc (34)", "type": "functional"}, "Streptococcus sp. [28]": {"system": "Streptococcus sp.", "test": "In vitro inhibitory activity against Streptococci EryRi (98)", "type": "functional"}, "Enterococcus [29]": {"system": "Enterococcus", "test": "In vitro inhibitory activity against enterococci EryRi (19)", "type": "functional"}, "Staphylococcus sp. [30]": {"system": "Staphylococcus sp.", "test": "In vitro inhibitory activity against Staphylococci EryRi (65)", "type": "functional"}, "[31]": {"test": "In vitro inhibitory activity against Pneumococci PenR (65)", "type": "functional"}}, "data": [{"smiles": "CC[C@H]1OC(=O)[C@H](C)C(=O)[C@H](C)[C@@H](O[C@@H]2O[C@H](C)C[C@H](N(C)C)[C@H]2O)[C@](C)(OC)C[C@@H](C)C(=O)[C@H](C)[C@H]2N(NCCCc3ccnc4ccccc34)C(=O)O[C@]12C", "values": [{"measurement": "ED50", "setting": "Mus musculus [1]", "result": 15.8, "unit": "mg/kg"}, {"measurement": "MIC", "setting": "[2]", "result": 0.04, "unit": "µg/mL"}, {"measurement": "ED50", "setting": "Mus musculus [3]", "result": 13, "unit": "mg/kg"}, {"measurement": "ED50", "setting": "Mus musculus [4]", "result": 410, "unit": "mg/kg"}, {"measurement": "MIC", "setting": "Staphylococcus aureus [5]", "result": 40, "unit": "µg/mL"}, {"measurement": "ED50", "setting": "Mus musculus [6]", "result": 142, "unit": "mg/kg"}, {"measurement": "ED50", "setting": "Mus musculus [7]", "result": 20, "unit": "mg/kg"}, {"measurement": "MIC", "setting": "Streptococcus pneumoniae [8]", "result": 0.02, "unit": "µg/mL"}, {"measurement": "MIC", "setting": "Streptococcus pneumoniae [9]", "result": 0.02, "unit": "µg/mL"}, {"measurement": "ED50", "setting": "Mus musculus [10]", "result": 19, "unit": "mg/kg"}, {"measurement": "ED50", "setting": "Mus musculus [11]", "result": 15, "unit": "mg/kg"}, {"measurement": "MIC", "setting": "Staphylococcus aureus [12]", "result": 0.08, "unit": "µg/mL"}, {"measurement": "MIC", "setting": "Haemophilus influenzae [13]", "result": 0.6, "unit": "µg/mL"}, {"measurement": "MIC", "setting": "Escherichia coli", "result": 40, "unit": "µg/mL"}, {"measurement": "ED50", "setting": "Mus musculus [14]", "result": 116, "unit": "mg/kg"}, {"measurement": "MIC", "setting": "Streptococcus pneumoniae [15]", "result": 0.15, "unit": "µg/mL"}, {"measurement": "MIC", "setting": "Staphylococcus aureus [16]", "result": 0.02, "unit": "µg/mL"}, {"measurement": "ED50", "setting": "Mus musculus [17]", "result": 17, "unit": "mg/kg"}, {"measurement": "ED50", "setting": "Mus musculus [18]", "result": 30, "unit": "mg/kg"}, {"measurement": "ED50", "setting": "Mus musculus [19]", "result": 42, "unit": "mg/kg"}, {"measurement": "MIC", "setting": "Streptococcus pyogenes", "result": 0.02, "unit": "µg/mL"}, {"measurement": "MIC", "setting": "Haemophilus influenzae [20]", "result": 0.6, "unit": "µg/mL"}, {"measurement": "ED50", "setting": "Mus musculus [21]", "result": 16, "unit": "mg/kg"}]}, {"smiles": "CO[C@@H]1[C@@H](OC2OC(C)C(OC3CC(C)(O)C(OC(=O)CC(C)C)C(C)O3)C(N(C)C)C2O)[C@@H](CC=O)C[C@@H](C)[C@@H](O)/C=C/C=C/C[C@@H](C)OC(=O)C[C@H]1OC(C)=O", "note": "(some centres undefined)", "values": [{"measurement": "MIC50", "setting": "Enterococcus [22]", "result": 40, "unit": "µg/mL"}, {"measurement": "MIC90", "setting": "Enterococcus [22]", "result": 40, "unit": "µg/mL"}, {"measurement": "MIC50", "setting": "Staphylococcus sp. [23]", "result": 40, "unit": "µg/mL"}, {"measurement": "MIC90", "setting": "Staphylococcus sp. [23]", "result": 40, "unit": "µg/mL"}, {"measurement": "MIC50", "setting": "Haemophilus [24]", "result": 5, "unit": "µg/mL"}, {"measurement": "MIC90", "setting": "Haemophilus [24]", "result": 20, "unit": "µg/mL"}, {"measurement": "ED50", "setting": "Mus musculus [3]", "result": "> 100", "unit": "mg/kg"}, {"measurement": "MIC50", "setting": "Haemophilus [25]", "result": 5, "unit": "µg/mL"}, {"measurement": "MIC90", "setting": "Haemophilus [25]", "result": 20, "unit": "µg/mL"}, {"measurement": "ED50", "setting": "Mus musculus [10]", "result": "> 100", "unit": "mg/kg"}, {"measurement": "ED50", "setting": "Mus musculus [11]", "result": "> 100", "unit": "mg/kg"}, {"measurement": "MIC50", "setting": "Streptococcus sp. [26]", "result": 5, "unit": "µg/mL"}, {"measurement": "MIC90", "setting": "Streptococcus sp. [26]", "result": 40, "unit": "µg/mL"}, {"measurement": "MIC50", "setting": "[27]", "result": 20, "unit": "µg/mL"}, {"measurement": "MIC90", "setting": "[27]", "result": 40, "unit": "µg/mL"}, {"measurement": "MIC50", "setting": "Streptococcus sp. [28]", "result": 5, "unit": "µg/mL"}, {"measurement": "MIC90", "setting": "Streptococcus sp. [28]", "result": 40, "unit": "µg/mL"}, {"measurement": "ED50", "setting": "Mus musculus [17]", "result": "> 100", "unit": "mg/kg"}, {"measurement": "MIC50", "setting": "Enterococcus [29]", "result": 1.2, "unit": "µg/mL"}, {"measurement": "MIC90", "setting": "Enterococcus [29]", "result": 1.2, "unit": "µg/mL"}, {"measurement": "ED50", "setting": "Mus musculus [18]", "result": "> 100", "unit": "mg/kg"}, {"measurement": "ED50", "setting": "Mus musculus [19]", "result": "> 100", "unit": "mg/kg"}, {"measurement": "MIC50", "setting": "Staphylococcus sp. [30]", "result": 1.2, "unit": "µg/mL"}, {"measurement": "MIC90", "setting": "Staphylococcus sp. [30]", "result": 2.5, "unit": "µg/mL"}, {"measurement": "MIC50", "setting": "[31]", "result": 0.3, "unit": "µg/mL"}, {"measurement": "MIC90", "setting": "[31]", "result": 40, "unit": "µg/mL"}]}]}
